The source made the active and inactive calls. The rule behind the calls is not given here.
Legend:
[1] = molecular target: Amyloid-beta precursor protein (Homo sapiens) (UniProt P05067); test: Inhibition of amyloid beta (1 to 42) (unknown origin) self-induced aggregation at 20 uM after 46 to 48 hrs by thioflavin-T based fluorometric assay
In short: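 HFIP-pretreated Aβ(1–42) redissolved at 25 μM in 50 mM phosphate buffer, pH 7.4. Compound at 20 μM final, with 10% final solvent, run in independent triplicates with a solvent control. Incubated in the dark at room temperature for 46–48 h without agitation. 5 μM ThT in glycine-NaOH pH 8.0 added, ex/em 446/490 nm. Inhibition = 100 − (IFi/IFo × 100).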

[2] = system: Radical scavenging activity; test: Antioxidant activity assessed as DPPH free radical scavenging activity after 30 mins by spectrophotometric analysis; assay type: functional
In short: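 Methanolic DPPH at 400 μM combined with serially diluted sample (1:9 by volume), 30 min at 37 °C in the dark, absorbance at 517 nm. Scavenging % = [1 − (A − C)/B] × 100, with a sample-only blank and MeOH as negative control. IC50 values are mean ± SD of three determinations.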

[3] = molecular target: Amyloid-beta precursor protein (Homo sapiens) (UniProt P05067); test: Inhibition of Cu2+-induced amyloid beta (1 to 42) (unknown origin) aggregation assessed as reduction of H2O2 production at 800 nM after 30 mins by HRP/Amplex red assay
In short: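 Mixture of CuCl2 400 nM, Aβ, compound 800 nM (1% DMSO) and sodium ascorbate 10 μM in phosphate buffer, 30 min at room temperature. Amplex Red/HRP working solution then added and incubated a further 30 min at room temperature. Fluorescence read at ex/em 530/590 nm, at least three measurements.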

SH-SY5Y [4] = test: Neuroprotective activity in human SH-SY5Y cells assessed as inhibition H2O2-induced reduction of cell viability at 1.25 to 10 uM after 24 hrs by phase-contrast micrograph analysis; assay type: functional, cell-based; details: in the assay text read “MTT assay” for “phase-contrast micrograph analysis”
In short: (§1)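 SH-SY5Y cells seeded at 1×10^4 cells/well. After 24 h, medium replaced with compound (1.25, 2.5, 5, 10 μM) for 24 h at 37 °C. Cells then exposed to 100 μM H2O2 for 24 h and assessed by MTT, with phase-contrast images (200×). Viability given relative to cells without H2O2, three independent experiments.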

[5] = Cytotoxicity against human SH-SY5Y cells assessed as reduction of cell viability at 1 to 50 uM after 24 hrs by MTT assay; assay type: cell-based
In short: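 SH-SY5Y cells grown in EMEM/Ham's F-12 (1:1) with 10% FBS, penicillin and streptomycin, 37 °C, 5% CO2. Seeded at 1×10^4 cells/well, switched to serum-free medium, exposed to compound for 24 h. MTT 4 h at 37 °C, formazan dissolved in DMSO, A570 with 630 nm reference. Mean ± SD of three independent experiments.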

[6] = molecular target: Amyloid-beta precursor protein (Homo sapiens) (UniProt P05067); test: Inhibition of Cu2+-induced amyloid beta (1 to 42) (unknown origin) aggregation at 50 uM after 24 hrs by thioflavin-T based fluorometric assay
In short: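 Aβ(1–42) at 25 μM final in HEPES pH 6.6 with NaCl, with or without 25 μM Cu2+, plus 50 μM compound, incubated at 37 °C for 24 h. Sample diluted into 50 mM glycine-NaOH pH 8.0 containing 5 μM ThT, read at ex/em 446/490 nm. Mean ± SD of three independent experiments.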

[7] = Metal chelating activity of the compound assessed as Fe2+-compound complex formation at 25 uM by UV-vis spectrometry; assay type: physicochemical
[8] = Metal chelating activity of the compound assessed as Cu2+-compound complex formation at 25 uM by UV-vis spectrometry; assay type: physicochemical
In short: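 Difference UV–vis spectra obtained by subtracting metal-alone and compound-alone spectra from the spectra of the mixture. Stoichiometry assessed with ligand fixed at 25 μmol/L and Cu2+ titrated from 2 to 50 μmol/L.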

[9] = Ratio of resveratrol IC50 to compound IC50 for DPPH free radical scavenging activity
SH-SY5Y [10] = test: Neuroprotective activity in human SH-SY5Y cells assessed as inhibition H2O2-induced reduction of cell viability at 10 uM after 24 hrs by phase-contrast micrograph analysis; assay type: functional, cell-based; in short: as §1

Chain of Amyloid-beta precursor protein (Homo sapiens) (P05067 whole entry): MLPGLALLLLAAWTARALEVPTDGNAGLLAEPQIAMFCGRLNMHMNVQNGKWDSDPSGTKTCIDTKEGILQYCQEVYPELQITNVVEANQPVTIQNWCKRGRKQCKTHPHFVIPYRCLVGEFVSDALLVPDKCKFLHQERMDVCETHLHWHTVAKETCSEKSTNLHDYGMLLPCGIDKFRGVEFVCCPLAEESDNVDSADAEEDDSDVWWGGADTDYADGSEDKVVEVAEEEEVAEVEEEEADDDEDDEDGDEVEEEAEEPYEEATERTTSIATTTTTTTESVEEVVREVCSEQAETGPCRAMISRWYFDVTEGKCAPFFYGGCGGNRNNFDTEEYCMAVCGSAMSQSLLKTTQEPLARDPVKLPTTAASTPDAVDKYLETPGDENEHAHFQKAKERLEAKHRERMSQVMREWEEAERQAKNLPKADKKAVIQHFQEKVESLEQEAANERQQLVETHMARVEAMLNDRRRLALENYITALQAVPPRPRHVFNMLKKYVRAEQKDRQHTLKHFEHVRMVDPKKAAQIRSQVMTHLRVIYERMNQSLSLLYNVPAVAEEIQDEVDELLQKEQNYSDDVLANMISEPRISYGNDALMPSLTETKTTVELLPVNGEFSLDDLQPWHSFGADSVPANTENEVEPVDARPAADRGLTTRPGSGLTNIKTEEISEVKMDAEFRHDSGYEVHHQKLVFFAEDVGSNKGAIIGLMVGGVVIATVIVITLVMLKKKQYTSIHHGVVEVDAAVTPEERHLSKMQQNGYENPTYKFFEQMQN

| Structure (SMILES) | inhibition [1] | IC50 [2] | further results |
| --- | --- | --- | --- |
| Oc1ccc(Cl)cc1/C=N/c1ccccc1 | 33.8% | > 2000 µM |  |
| COc1ccc(/C=N/c2ccccc2O)cc1OC | 39.4% | 28.5 µM |  |
| CN(C)c1ccc(/C=N/c2ccccc2O)cc1 | 55.8% | 45.1 µM |  |
| O=C(O)CN(CCN(CC(=O)O)CC(=O)O)CC(=O)O |  |  | inhibition [3]: > 90% |
| Oc1cccc(/N=C/c2ccccc2O)c1 | 66.1% | > 2000 µM |  |
| Oc1ccccc1/N=C/c1cccc(F)c1 | 67.6% | 36.8 µM | Activity (SH-SY5Y [4]): Active; Activity [5]: Non-toxic; inhibition [6]: 70.2% |
| COc1ccc(/C=N/c2ccccc2O)cc1 | 35.7% | 32.7 µM |  |
| Oc1c(I)cc(Cl)c2cccnc12 |  |  | inhibition [3]: 75%; inhibition [6]: 66.7% |
| Oc1ccc(/N=C/c2ccccc2O)cc1 | 71.2% | 399 µM |  |
| Oc1ccccc1/N=C/c1ccc(F)cc1 | 67.8% | 41.3 µM |  |
| Oc1cccc(/C=N/c2ccccc2O)c1 | 64.3% | 66.6 µM |  |
| Oc1ccccc1/N=C/c1ccccc1F | 69.4% | 43.9 µM |  |

Continued, in another order:

| inhibition [1] | IC50 [2] | Structure (SMILES) | further results |
| --- | --- | --- | --- |
| 67.2% | 51.8 µM | Oc1ccccc1/C=N/c1ccccc1O |  |
| 29% | 794 µM | COc1ccc(O)c(/C=N/c2ccccc2)c1 |  |
| 44.9% | > 2000 µM | Oc1ccccc1/C=N/c1ccccc1 [2-((PHENYLIMINO)METHYL)PHENOL] |  |
| 27.8% | > 2000 µM | Oc1ccccc1/C=N/c1ccccc1F |  |
| 64.6% | 14.1 µM | Oc1ccc(/C=N/c2ccccc2O)cc1O | Activity (SH-SY5Y [4]): Active; Activity [5]: Non-toxic; inhibition [3]: 80%; inhibition [6]: 68.1%; Activity [7]: Active; Activity [8]: Active; Ratio IC50 [9]: 7.7 |
| 70.9% | 26.5 µM | Oc1ccc(/C=N/c2ccccc2O)cc1 | Activity (SH-SY5Y [4]): Active; Activity [5]: Non-toxic; inhibition [6]: 83.7% |
| 51.7% | 39.9 µM | Oc1ccccc1/N=C/c1ccccc1 |  |
| 31.3% | > 2000 µM | Oc1ccccc1/C=N/c1cccc(F)c1 |  |
| 24.9% | > 2000 µM | Oc1ccccc1/C=N/c1ccc(F)cc1 |  |
| 64.2% | 109 µM | Oc1ccc(/C=C/c2cc(O)cc(O)c2)cc1 [RESVERATROL] | Activity (SH-SY5Y [10]): Active |
| 63.1% | 37.8 µM | Oc1ccc(/C=N/c2ccccc2O)c(O)c1 |  |

From ChEMBL document CHEMBL3098033, “Design, synthesis and biological evaluation of imine resveratrol derivatives as multi-targeted agents against Alzheimer's disease” (Eur J Med Chem, 2014)
